The record followed here is ChEMBL document CHEMBL2331366, “Bioactive indole alkaloids and phenyl ether derivatives from a marine-derived Aspergillus sp. Fungus” (J Nat Prod, 2013).

For one assay, the system named is K562. The experiment in a line: Cytotoxicity against human K562 cells assessed as inhibition of cell viability by MTT assay. In kind it is functional, cell-based.
The subject of another assay is Vibrio parahaemolyticus. The assay is described as follows: Antibacterial activity against Vibrio parahaemolyticus ATCC 17802 assessed as growth inhibition. In kind it is functional. The essentials: (§1)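 In vitro antibacterial test against each listed strain. Activity is reported as MIC (μM), with ciprofloxacin as the positive control.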
For a further assay, the system named is Pseudomonas putida. The assay is described as follows: Antibacterial activity against Pseudomonas putida ATCC 17848 assessed as growth inhibition. The class given is functional. Summed up:
as §1

The next assay concerns Staphylococcus aureus. The experiment in a line: Antibacterial activity against Staphylococcus aureus ATCC 27154 assessed as growth inhibition. The class given is functional. Summed up: as §1
The next assay relates to HL-60. The experiment in a line: Cytotoxicity against human HL60 cells assessed as inhibition of cell viability by MTT assay. The class given is functional, cell-based.
Another assay concerns Vibrio anguillarum. The experiment in a line: Antibacterial activity against Vibrio anguillarum ATCC 19019 assessed as growth inhibition. The class given is functional. Summed up:
as §1

The subject of assay [1] is Staphylococcus epidermidis. The assay is described as follows: Antibacterial activity against Staphylococcus epidermidis ATCC 12228 assessed as growth inhibition. In kind it is functional. Summed up: as §1
A further assay deals with Bacillus cereus. The assay is described as follows: Antibacterial activity against Bacillus cereus ACCC 11077 assessed as growth inhibition. The class given is functional, organism-based. The essentials: as §1
The test system of another assay is Micrococcus. The experiment in a line: Antibacterial activity against Micrococcus tetragenus ATCC 13623 assessed as growth inhibition. In kind it is functional, organism-based. The essentials:
as §1

Another assay relates to Escherichia coli. The experiment in a line: Antibacterial activity against Escherichia coli ATCC 25922 assessed as growth inhibition. In kind it is functional, organism-based. The essentials: as §1
For assay [2], the system named is Staphylococcus epidermidis. The assay is described as follows: Ratio of ciprofloxacin MIC to compound MIC for Staphylococcus epidermidis ATCC 12228. In kind it is functional.

Structures are written as SMILES. Converted amounts (≈) assume the structure as drawn. The source made the active and inactive calls. The rule behind the calls is not given here.

Turning to `COc1cc(C)cc(Oc2cc(C)cc(OC)c2OC)c1O` [CORDYOL D], the IC50 in the assay on K562 and in the assay on HL-60 was above 10 µM throughout. In addition, the minimal inhibitory concentration (MIC) (in the assay with Vibrio parahaemolyticus; in the assay with Pseudomonas putida; in the assay on Staphylococcus aureus; with Vibrio anguillarum; in [1]) was above 100 µM each time.

`CCCCCOc1cc(C)cc(Oc2cc(C)cc(O)c2)c1`: the MIC in the assay with Vibrio parahaemolyticus amounted to 10.4 µM (≈ 3.12 µg/mL); in the assay on Pseudomonas putida it was 10.4 µM (≈ 3.12 µg/mL); with Staphylococcus aureus it was 20.8 µM (≈ 6.25 µg/mL); with Vibrio anguillarum it was 10.4 µM (≈ 3.12 µg/mL); in assay [1], 20.8 µM (≈ 6.25 µg/mL).

As to `CC1(C)C=Cc2c(ccc3c2NC(=O)[C@@]32C[C@@]34NC(=O)[C@]5(CCCN5C3=O)C[C@H]4C2(C)C)O1` [NOTOAMIDE B], the half-maximal inhibitory concentration (IC50) in the assay with K562 and in the assay on HL-60 was above 10 µM each time. In addition, the “growth inhibition (GI)” value with Bacillus cereus, with Vibrio parahaemolyticus, in the assay with Pseudomonas putida, in the assay on Micrococcus, in the assay with Escherichia coli and with Staphylococcus aureus was “inactive” throughout. Moreover, the “growth inhibition (GI)” value (with Vibrio anguillarum; in assay [1]) was “inactive” in each case.

Take `CCCCCOc1cc(C)cc(Oc2cc(C)cc(OCCCCC)c2)c1`: the minimal inhibitory concentration (MIC) in the assay on Vibrio parahaemolyticus is 100 µM (≈ 37.1 µg/mL); in the assay with Pseudomonas putida it was above 100 µM; in the assay with Staphylococcus aureus, above 100 µM; in the assay on Vibrio anguillarum, above 100 µM; in [1] it was above 100 µM.

As to `C=CC(C)(C)[C@]1(C[C@@H]2NC(=O)C3=CCCN3C2=O)C(=O)Nc2c1ccc1c2C=CC(C)(C)O1` [DEHYDRONOTOAMIDE C], the IC50 in the assay on K562 and with HL-60 was above 10 µM in each case. In addition, the “growth inhibition (GI)” value with Bacillus cereus, in the assay with Vibrio parahaemolyticus, with Pseudomonas putida, with Micrococcus, in the assay with Escherichia coli and in the assay with Staphylococcus aureus was “inactive” in each case. Besides, the “growth inhibition (GI)” value (in the assay with Vibrio anguillarum; in [1]) was “inactive” each time.

`Cc1cc(O)cc(Oc2cc(C)cc(OC(=O)c3ccccc3)c2)c1`: the MIC was 18.7 µM (≈ 6.25 µg/mL) in the assay with Vibrio parahaemolyticus; above 100 µM in the assay on Pseudomonas putida; above 100 µM in the assay on Staphylococcus aureus; above 100 µM in the assay with Vibrio anguillarum; 18.7 µM (≈ 6.25 µg/mL) in assay [1].

Regarding `COc1cc(C)cc(Oc2cc(C)cc(O)c2)c1` [CORDYOL E], the concentration for half-maximal inhibition (IC50) in the assay on K562 and with HL-60 was above 10 µM each time. Moreover, the MIC in the assay with Vibrio parahaemolyticus was 51.2 µM (≈ 12.5 µg/mL); with Pseudomonas putida it was 51.2 µM (≈ 12.5 µg/mL); in the assay on Staphylococcus aureus, 51.2 µM (≈ 12.5 µg/mL); in the assay with Vibrio anguillarum, 25.6 µM (≈ 6.25 µg/mL); in assay [1], 25.6 µM (≈ 6.25 µg/mL).

Take `C=CC(C)(C)[C@]1(C[C@@H]2NC(=O)[C@]3(O)CCCN3C2=O)C(=O)Nc2c1ccc1c2C=CC(C)(C)O1` [NOTOAMIDE M]: the 50% inhibitory concentration (IC50) in the assay on K562 and in the assay on HL-60 was above 10 µM in each case. Also, the “growth inhibition (GI)” value in the assay with Bacillus cereus, in the assay on Vibrio parahaemolyticus, in the assay with Pseudomonas putida, with Micrococcus, in the assay with Escherichia coli and in the assay on Staphylococcus aureus was “inactive” throughout. For the same compound, the “growth inhibition (GI)” value (in the assay with Vibrio anguillarum; in assay [1]) was “inactive” each time.

Consider `C=CC(C)(C)[C@]1(C[C@@H]2NC(=O)[C@]3(OC)CCCN3C2=O)C(=O)Nc2c1ccc1c2C=CC(C)(C)O1` [NOTOAMIDE Q], for which the half-maximal inhibitory concentration (IC50) with K562 and in the assay on HL-60 was above 10 µM throughout. The “growth inhibition (GI)” value in the assay with Bacillus cereus, with Vibrio parahaemolyticus, in the assay on Pseudomonas putida, in the assay with Micrococcus, in the assay on Escherichia coli and in the assay with Staphylococcus aureus was “inactive” throughout. For the same compound, the “growth inhibition (GI)” value (in the assay on Vibrio anguillarum; in assay [1]) was “inactive” throughout.

On to `O=C(O)c1cn(C2CC2)c2cc(N3CCNCC3)c(F)cc2c1=O` [CIPROFLOXACIN], for which the MIC turned out to be 0.195 µM (≈ 0.0646 µg/mL) in the assay on Vibrio parahaemolyticus, 0.195 µM (≈ 0.0646 µg/mL) in the assay on Pseudomonas putida, 0.78 µM (≈ 0.258 µg/mL) in the assay on Staphylococcus aureus and 0.0975 µM (≈ 0.0323 µg/mL) in the assay on Vibrio anguillarum.

For `C=CC(C)(C)[C@]1(C[C@@H]2NC(=O)[C@@H]3CCCN3C2=O)C(=O)Nc2c1ccc1c2C=CC(C)(C)O1` [NOTOAMIDE C], the IC50 with K562 and in the assay with HL-60 was above 10 µM throughout. Moreover, the “growth inhibition (GI)” value in the assay on Bacillus cereus, in the assay with Vibrio parahaemolyticus, in the assay with Pseudomonas putida, in the assay on Micrococcus, with Escherichia coli and with Staphylococcus aureus was “inactive” in each case. Moreover, the “growth inhibition (GI)” value (in the assay with Vibrio anguillarum; in [1]) was “inactive” throughout.

As to `COc1cc(C)cc(Oc2cc(C)cc(OC)c2O)c1O`, the half-maximal inhibitory concentration (IC50) in the assay with K562 and in the assay with HL-60 was above 10 µM throughout. Also, the minimum inhibitory concentration (MIC) is above 100 µM with Vibrio parahaemolyticus; above 100 µM in the assay with Pseudomonas putida; 100 µM (≈ 29 µg/mL) with Staphylococcus aureus; 100 µM (≈ 29 µg/mL) in the assay with Vibrio anguillarum; above 100 µM in assay [1].

`C=CC(C)(C)[C@]1(C[C@@H]2NC(=O)[C@@]3(OC)CCCN3C2=O)C(=O)Nc2c1ccc1c2C=CC(C)(C)O1`: the IC50 in the assay on K562 and in the assay on HL-60 was above 10 µM each time. For the same compound, the “growth inhibition (GI)” value in the assay on Bacillus cereus, in the assay with Vibrio parahaemolyticus, in the assay with Pseudomonas putida, in the assay with Micrococcus, in the assay with Escherichia coli and in the assay on Staphylococcus aureus was “inactive” each time. The “growth inhibition (GI)” value (with Vibrio anguillarum; in [1]) was “inactive” in each case.

In the case of `C=CC(C)(C)[C@]1(C[C@@H]2NC(=O)[C@@]3(O)CCCN3C2=O)C(=O)Nc2c1ccc1c2C=CC(C)(C)O1`, the half-inhibitory concentration (IC50) with K562 and in the assay with HL-60 was above 10 µM in each case. Further, the “growth inhibition (GI)” value in the assay with Bacillus cereus, in the assay with Vibrio parahaemolyticus, in the assay on Pseudomonas putida, in the assay on Micrococcus, in the assay with Escherichia coli and in the assay with Staphylococcus aureus was “inactive” each time. Further, the “growth inhibition (GI)” value (in the assay with Vibrio anguillarum; in [1]) was “inactive” in each case.

As for `CC(=O)Oc1cc(C)cc(Oc2cc(C)cc(OC(C)=O)c2)c1`, the MIC (with Vibrio parahaemolyticus; with Pseudomonas putida; with Staphylococcus aureus; in the assay on Vibrio anguillarum; in assay [1]) was above 100 µM in each case.

On to `CC(=O)Oc1cc(C)cc(Oc2cc(C)cc(O)c2)c1`, for which the MIC in the assay with Vibrio parahaemolyticus is 100 µM (≈ 27.2 µg/mL); in the assay with Pseudomonas putida, 100 µM (≈ 27.2 µg/mL); with Staphylococcus aureus it was above 100 µM; in the assay with Vibrio anguillarum it was 46 µM (≈ 12.5 µg/mL); in assay [1] it was 100 µM (≈ 27.2 µg/mL).

As to `Cc1c(Br)c(O)c(Br)c(Oc2c(Br)c(C)c(Br)c(O)c2Br)c1Br`, the MIC with Vibrio parahaemolyticus is 1.11 µM (≈ 0.781 µg/mL); in the assay on Pseudomonas putida, 1.11 µM (≈ 0.781 µg/mL); in the assay on Staphylococcus aureus it was 1.11 µM (≈ 0.781 µg/mL); in the assay on Vibrio anguillarum it was 1.11 µM (≈ 0.781 µg/mL); in [1], 0.556 µM (≈ 0.391 µg/mL). In addition, the Ratio in [2] stood at 5.

As for `Cc1cc(O)cc(Oc2cc(C)cc(O)c2)c1` [DIORCINOL], the IC50 in the assay with K562 and in the assay on HL-60 was above 10 µM each time. Besides, the MIC stood at 100 µM (≈ 23 µg/mL) in the assay with Vibrio parahaemolyticus; 100 µM (≈ 23 µg/mL) in the assay with Pseudomonas putida; 54.3 µM (≈ 12.5 µg/mL) in the assay on Staphylococcus aureus; 100 µM (≈ 23 µg/mL) with Vibrio anguillarum; 27.2 µM (≈ 6.26 µg/mL) in [1].

Regarding `CCCOc1cc(C)cc(Oc2cc(C)cc(O)c2)c1`, the MIC in the assay with Vibrio parahaemolyticus worked out at 2.87 µM (≈ 0.782 µg/mL); in the assay on Pseudomonas putida, 100 µM (≈ 27.2 µg/mL); with Staphylococcus aureus, 46 µM (≈ 12.5 µg/mL); in the assay on Vibrio anguillarum, 23 µM (≈ 6.26 µg/mL); in assay [1] it was 46 µM (≈ 12.5 µg/mL).

For `COC(=O)c1c(C)c(Br)c(Oc2c(Br)c(C)c(Br)c(O)c2Br)c(Br)c1O`, the MIC with Vibrio parahaemolyticus was above 100 µM; with Pseudomonas putida, above 100 µM; in the assay with Staphylococcus aureus, 100 µM (≈ 68.3 µg/mL); in the assay with Vibrio anguillarum, 9.23 µM (≈ 6.3 µg/mL); in assay [1] it was 100 µM (≈ 68.3 µg/mL).

Regarding `CC1(C)C=Cc2c(ccc3c4c([nH]c23)C(C)(C)[C@@H]2C[C@]35CCCN3C(=O)[C@@]2(C4)NC5=O)O1` [STEPHACIDIN A], the IC50 in the assay with K562 and in the assay on HL-60 was above 10 µM each time. Besides, the minimum inhibitory concentration (MIC) was above 100 µM in the assay on Vibrio parahaemolyticus; above 100 µM in the assay on Pseudomonas putida; above 100 µM in the assay with Staphylococcus aureus; above 100 µM with Vibrio anguillarum; 14.5 µM (≈ 6.26 µg/mL) in assay [1].

As for `Cc1cc(O)cc(Oc2cc(C)cc(O)c2O)c1` [CORDYOL C], the half-maximal inhibitory concentration (IC50) with K562 and with HL-60 was above 10 µM each time. Also, the minimal inhibitory concentration (MIC) (in the assay on Vibrio parahaemolyticus; in the assay on Pseudomonas putida; in the assay with Staphylococcus aureus; in the assay with Vibrio anguillarum; in [1]) was 100 µM (≈ 24.6 µg/mL) each time.

Regarding `COC(=O)c1c(C)cc(Oc2cc(C)cc(O)c2)cc1O`, the results for the IC50 in the assay with K562 and in the assay with HL-60 were 5.94 µM and above 10 µM, respectively. In addition, the MIC is 21.7 µM (≈ 6.26 µg/mL) in the assay on Vibrio parahaemolyticus; 21.7 µM (≈ 6.26 µg/mL) in the assay with Pseudomonas putida; 10.9 µM (≈ 3.14 µg/mL) in the assay on Staphylococcus aureus; 21.7 µM (≈ 6.26 µg/mL) with Vibrio anguillarum; 2.71 µM (≈ 0.781 µg/mL) in assay [1].
